Source: ChEMBL document CHEMBL1649510, “Nonsense and missense mutations in FCY2 and FCY1 genes are responsible for flucytosine resistance and flucytosine-fluconazole cross-resistance in clinical isolates of Candida lusitaniae” (2009)
Converted amounts (≈) assume the structure as drawn.

Legend:
Format in all cases: functional
Clavispora lusitaniae [1] = assay: Antifungal activity against Candida lusitaniae CL128 by microdilution method
Method in brief: (§1)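 CLSI broth microdilution using twofold dilutions in RPMI 1640 with about 10³ cells/ml, incubated 48 h at 35°C. Final ranges were 0.5–256 μg/ml flucytosine and 0.25–128 μg/ml fluconazole. Cross-resistance was tested with a flucytosine gradient at constant fluconazole (8 or 16 μg/ml). MIC was read by automated plate reader as the lowest concentration giving 50% growth inhibition versus the drug-free control.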

Clavispora lusitaniae [2] = assay: Antifungal activity against Candida lusitaniae CL38-5 expressing FCY21 gene by microdilution method; method in brief: as §1
Clavispora lusitaniae [3] = assay: Antifungal activity against Candida lusitaniae CL26 by microdilution method; method in brief: as §1
Clavispora lusitaniae [4] = assay: Antifungal activity against Candida lusitaniae CL29 by microdilution method; method in brief: as §1
Clavispora lusitaniae [5] = assay: Antifungal activity against Candida lusitaniae CL38 by microdilution method; method in brief: as §1
Clavispora lusitaniae [6] = assay: Antifungal activity against Candida lusitaniae CL38-5 expressing URA3 gene by microdilution method; method in brief: as §1
Clavispora lusitaniae [7] = assay: Antifungal activity against Candida lusitaniae 6936 by microdilution method; method in brief: as §1
Clavispora lusitaniae [8] = assay: Antifungal activity against fcy1-deficient Candida lusitaniae by microdilution method; method in brief: as §1
Clavispora lusitaniae [9] = assay: Antifungal activity against Candida lusitaniae CL32 by microdilution method; method in brief: as §1
Clavispora lusitaniae [10] = assay: Antifungal activity against Candida lusitaniae 42720 by microdilution method; method in brief: as §1
Clavispora lusitaniae [11] = assay: Antifungal activity against fcy1(1-26)-deficient Candida lusitaniae by microdilution method; method in brief: as §1
Clavispora lusitaniae [12] = assay: Antifungal activity against Candida lusitaniae CL216 by microdilution method; method in brief: as §1
Clavispora lusitaniae [13] = assay: Antifungal activity against Candida lusitaniae CL48 by microdilution method; method in brief: as §1
Clavispora lusitaniae [14] = assay: Antifungal activity against fcy1(1-119)-deficient Candida lusitaniae by microdilution method; method in brief: as §1
Clavispora lusitaniae [15] = assay: Antifungal activity against Candida lusitaniae CL42 by microdilution method; method in brief: as §1
Clavispora lusitaniae [16] = assay: Antifungal activity against Candida lusitaniae CL38-5 expressing FCY2 gene by microdilution method; method in brief: as §1
Clavispora lusitaniae [17] = assay: Antifungal activity against Candida lusitaniae CL174 by microdilution method; method in brief: as §1
Clavispora lusitaniae [18] = assay: Antifungal activity against Candida lusitaniae CL31 by microdilution method; method in brief: as §1
Clavispora lusitaniae [19] = assay: Antifungal activity against Candida lusitaniae CL119 by microdilution method; method in brief: as §1
Clavispora lusitaniae [20] = assay: Antifungal activity against REPF URA3 fcy1-deficient Candida lusitaniae by microdilution method; method in brief: as §1

SMILES | MIC (Clavispora lusitaniae [1]) [µg/mL] | MIC (Clavispora lusitaniae [2]) [µg/mL] | MIC (Clavispora lusitaniae [3]) [µg/mL] | MIC (Clavispora lusitaniae [4]) [µg/mL] | MIC (Clavispora lusitaniae [5]) [µg/mL] | MIC (Clavispora lusitaniae [6]) [µg/mL] | MIC (Clavispora lusitaniae [7]) [µg/mL] | MIC (Clavispora lusitaniae [8]) [µg/mL] | MIC (Clavispora lusitaniae [9]) [µg/mL] | MIC (Clavispora lusitaniae [10]) [µg/mL] | MIC (Clavispora lusitaniae [11]) [µg/mL] | MIC (Clavispora lusitaniae [12]) [µg/mL] | MIC (Clavispora lusitaniae [13]) [µg/mL] | MIC (Clavispora lusitaniae [14]) [µg/mL] | MIC (Clavispora lusitaniae [15]) [µg/mL] | MIC (Clavispora lusitaniae [16]) [µg/mL] | MIC (Clavispora lusitaniae [17]) [µg/mL] | MIC (Clavispora lusitaniae [18]) [µg/mL] | MIC (Clavispora lusitaniae [19]) [µg/mL] | MIC (Clavispora lusitaniae [20]) [µg/mL]
OC(Cn1cncn1)(Cn1cncn1)c1ccc(F)cc1F [FLUCONAZOLE] | 1 (≈ 3.27 µM) | 2 (≈ 6.53 µM) | ≤ 0.25 | 2 (≈ 6.53 µM) | 2 (≈ 6.53 µM) | 2 (≈ 6.53 µM) | 2 (≈ 6.53 µM) | 2 (≈ 6.53 µM) | ≤ 0.25 | 2 (≈ 6.53 µM) | 2 (≈ 6.53 µM) | 1 (≈ 3.27 µM) | 2 (≈ 6.53 µM) | 2 (≈ 6.53 µM) | 4 (≈ 13.1 µM) | 2 (≈ 6.53 µM) | 1 (≈ 3.27 µM) | 2 (≈ 6.53 µM) | 1 (≈ 3.27 µM) | 2 (≈ 6.53 µM)
Nc1nc(=O)[nH]cc1F [FLUCYTOSINE] | 32 (≈ 248 µM) | 32 (≈ 248 µM) | 64 (≈ 496 µM) | 128 (≈ 992 µM) | 32 (≈ 248 µM) | 32 (≈ 248 µM) | ≤ 0.5 | 128 (≈ 992 µM) | 128 (≈ 992 µM) | ≤ 0.5 | 128 (≈ 992 µM) | 32 (≈ 248 µM) | 32 (≈ 248 µM) | 128 (≈ 992 µM) | 64 (≈ 496 µM) | ≤ 0.5 | 64 (≈ 496 µM) | 32 (≈ 248 µM) | 32 (≈ 248 µM) | ≤ 0.5
